Data published in ChEMBL document CHEMBL5712899, “WDR5 supports colon cancer cells by promoting methylation of H3K4 and suppressing DNA damage” (2018).
The source made the active and inactive calls. The calls are words filed in the database; no cut-off is given here.

What was measured:
[1] = test system: RKO; assay: Induction of apoptosis in human RKO cells assessed as viable cells at 10 uM measured after 48 hrs by Annexin V/Propidium iodide staining based flow cytometry (Rvb =76.1%); format: functional; details: read-out: Activity
[2] = test system: RKO; assay: Cytotoxicity against human RKO cells assessed as decrease in cell viability at 10 uM measured after 72 hrs by Alamar Blue assay; format: functional, cell-based
In short: (§1)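 Cells grown in DMEM with 10% FBS and treated 72 h with compound diluted 1:1000 from 10 mM DMSO stock (final 0.1% DMSO, vehicle control). alamarBlue added at 100 μL per mL medium for 1–3 h at 37 °C, then fluorescence read. Values background-subtracted against cell-free wells and normalized to control set to 1. Shown ± SD; unpaired two-sided t-test.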

[3] = test system: LoVo; assay: Inhibition of colony formation in human LoVo cells assessed as decrease in number of colonies at 10 uM incubated for 10 to 14 days; format: functional, cell-based; details: time 10-14 day
In short: (§2)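 Colony assay in 24-well plates with compound for 10–14 days, diluted from 10 mM DMSO stock to a final 0.1% DMSO (vehicle control). Colony number and average colony size quantified per line. Unpaired two-sided t-test.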

[4] = test system: HCT-116; assay: Cytotoxicity against human HCT-116 cells assessed as decrease in cell viability at 10 uM for 72 hrs by Alamar Blue assay; format: functional, cell-based; in short: as §1
[5] = test system: RKO; assay: Inhibition of colony formation in human RKO cells assessed as decrease in colony size at 10 uM incubated for 10 to 14 days; format: functional, cell-based; details: time 10-14 day; in short: as §2
[6] = test system: T84; assay: Inhibition of colony formation in human T84 cells assessed as decrease in colony size at 10 uM incubated for 10 to 14 days; format: functional, cell-based; details: time 10-14 day; in short: as §2
[7] = test system: SW-620; assay: Cell cycle arrest in human SW620 cells assessed as increase in G1-phase cell population at 10 uM measured after 48 hrs by propidium iodide staining based flow cytometry; format: functional
In short: (§3)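 Fixed overnight at −20 °C in ice-cold 70% ethanol after collecting adherent and nonadherent cells. Rehydrated in PBS for 15 min at 37 °C, then PI-stained for 8–15 h. Read on an LSR II flow cytometer with cell-cycle modelling for phase percentages. Compound added from 10 mM DMSO stock diluted 1:1000 into pre-warmed medium (0.1% DMSO vehicle control). Unpaired two-sided t-test.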

[8] = test system: T84; assay: Inhibition of colony formation in human T84 cells assessed as decrease in number of colonies at 10 uM incubated for 10 to 14 days; format: functional, cell-based; details: time 10-14 day; in short: as §2
[9] = test system: HCT-116; assay: Induction of apoptosis in human HCT-116 cells assessed as early apoptotic cells at 10 uM measured after 48 hrs by Annexin V/Propidium iodide staining based flow cytometry (reference value: 19.4%); format: functional
[10] = test system: SW-620; assay: Induction of apoptosis in human SW620 cells assessed as early apoptotic cells at 10 uM measured after 48 hrs by Annexin V/Propidium iodide staining based flow cytometry (reference value: 4.03%); format: functional
[11] = test system: SW-620; assay: Inhibition of colony formation in human SW620 cells assessed as decrease in number of colonies at 10 uM incubated for 10 to 14 days; format: functional, cell-based; details: time 10-14 day; in short: as §2
[12] = test system: LoVo; assay: Inhibition of colony formation in human LoVo cells assessed as decrease in colony size at 10 uM incubated for 10 to 14 days; format: functional, cell-based; details: time 10-14 day; in short: as §2
[13] = test system: RKO; assay: Cell cycle arrest in human RKO cells assessed as increase in G1-phase cell population at 10 uM measured after 48 hrs by propidium iodide staining based flow cytometry; format: functional; in short: as §3
[14] = test system: RKO; assay: Inhibition of colony formation in human RKO cells assessed as decrease in number of colonies at 10 uM incubated for 10 to 14 days; format: functional, cell-based; details: time 10-14 day; in short: as §2
[15] = Inhibition of RBBP5 interaction with flag-tagged human WDR5 expressed in HEK293T cells assessed as endogenous RBBP5 level at 10 uM measured after 5 hrs by co-immunoprecipitation assay relative to control; design: scale not given: the % may be the effect or the level left; details: condition malignant colon neoplasm
[16] = test system: SW-620; assay: Induction of apoptosis in human SW620 cells assessed as viable cells at 10 uM measured after 48 hrs by Annexin V/Propidium iodide staining based flow cytometry (Rvb =84.8%); format: functional; details: read-out: Activity
[17] = test system: HCT-116; assay: Induction of apoptosis in human HCT-116 cells assessed as viable cells at 10 uM measured after 48 hrs by Annexin V/Propidium iodide staining based flow cytometry (reference value: 62.7%); format: functional; details: read-out: Activity
[18] = test system: RKO; assay: Induction of apoptosis in human RKO cells assessed as late apoptotic cells at 10 uM measured after 48 hrs by Annexin V/Propidium iodide staining based flow cytometry (reference value: 6.58%); format: functional
[19] = test system: HCT-116; assay: Induction of apoptosis in human HCT-116 cells assessed as late apoptotic cells at 10 uM measured after 48 hrs by Annexin V/Propidium iodide staining based flow cytometry (reference value: 17.2%); format: functional
[20] = test system: T84; assay: Cytotoxicity against human T84 cells assessed as reduction in cell viability at 10 uM for 72 hrs by Alamar Blue assay relative to control; format: functional; in short: as §1
[21] = test system: HCT-116; assay: Inhibition of colony formation in human HCT-116 cells assessed as decrease in colony size at 10 uM incubated for 10 to 14 days; format: functional, cell-based; details: time 10-14 day; in short: as §2
[22] = test system: SW-620; assay: Induction of apoptosis in human SW620 cells assessed as late apoptotic cells at 10 uM measured after 48 hrs by Annexin V/Propidium iodide staining based flow cytometry (reference value: 10.3%); format: functional
[23] = test system: RKO; assay: Induction of apoptosis in human RKO cells assessed as necrotic cells at 10 uM measured after 48 hrs by Annexin V/Propidium iodide staining based flow cytometry (reference value: 0.54%); format: functional
[24] = test system: HCT-116; assay: Induction of apoptosis in human HCT-116 cells assessed as necrotic cells at 10 uM measured after 48 hrs by Annexin V/Propidium iodide staining based flow cytometry (reference value: 0.67%); format: functional
[25] = test system: SW-620; assay: Induction of apoptosis in human SW620 cells assessed as necrotic cells at 10 uM measured after 48 hrs by Annexin V/Propidium iodide staining based flow cytometry (reference value: 0.87%); format: functional
[26] = test system: SW-620; assay: Cytotoxicity against human SW620 cells assessed as reduction in cell viability at 10 uM for 72 hrs by Alamar Blue assay relative to control; format: functional; in short: as §1
[27] = test system: SW480; assay: Inhibition of colony formation in human SW480 cells assessed as decrease in number of colonies at 10 uM incubated for 10 to 14 days; format: functional, cell-based; details: time 10-14 day; in short: as §2
[28] = test system: RKO; assay: Induction of apoptosis in human RKO cells assessed as early apoptotic cells at 10 uM measured after 48 hrs by Annexin V/Propidium iodide staining based flow cytometry (reference value: 16.7%); format: functional
[29] = test system: SW-620; assay: Inhibition of colony formation in human SW620 cells assessed as decrease in colony size at 10 uM incubated for 10 to 14 days; format: functional, cell-based; details: time 10-14 day; in short: as §2

Which viability at 10 µM [1] does the source give for `CN1CCN(c2ccc(-c3cccc(CN4CCOCC4)c3)cc2NC(=O)c2c[nH]c(=O)cc2C(F)(F)F)CC1` here?
The viability at 10 µM was 68.5%.

And the Activity [2]?
The Activity was “Active”.

And the inhibition [3]?
The inhibition was “inactive”.

What about the Activity [4] of the same compound?
The Activity was “Active”.

And the inhibition [5]?
The inhibition was “inactive”.

And the inhibition [6]?
Its inhibition is “Active”.

What about the Activity [7] of the same compound?
Its Activity is “Active”.

And the inhibition [8]?
Its inhibition is “Active”.

And the Activity [9]?
The Activity was 22.2%.

What about the Activity [10] of the same compound?
The Activity was 8.01%.

And the inhibition [11]?
The inhibition was “Active”.

What about the inhibition [12] of the same compound?
The inhibition was “inactive”.

And the Activity [13]?
Its Activity is “Active”.

And the inhibition [14]?
The inhibition was “Active”.

And the Activity [15]?
Its Activity is less than 20%.

And the viability at 10 µM [16]?
The viability at 10 µM was 81.3%.

What about the viability at 10 µM [17] of the same compound?
The viability at 10 µM was 46.1%.

And the Activity [18]?
Its Activity is 4.3%.

And the Activity [19]?
The Activity was 30.4%.

And the Activity [20]?
The Activity was 50%.

And the inhibition [21]?
Its inhibition is “Active”.

And the Activity [22]?
The Activity was 10.3%.

What about the Activity [23] of the same compound?
Its Activity is 0.18%.

And the Activity [24]?
The Activity was 1.36%.

What about the Activity [25] of the same compound?
Its Activity is 0.43%.

And the Activity [26]?
Its Activity is 50%.

What about the inhibition [27] of the same compound?
Its inhibition is “Active”.

What about the Activity [28] of the same compound?
Its Activity is 27%.

And the inhibition [29]?
Its inhibition is “Active”.
